The text below walks through data of ChEMBL document CHEMBL1781959, “Synthesis and in vitro antitumor activity of substituted quinazoline and quinoxaline derivatives: search for anticancer agent” (Eur J Med Chem, 2011).

Holding throughout (type): functional
The test system of assay [1] is MCF7. Description: Growth inhibition of human MCF7 cells after 48 hrs by SRB assay. As to conditions: MCF7, 48 h. A digest of the protocol: (§1)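 NCI 60-panel five-dose assay at 0.01, 0.1, 1, 10 and 100 μM. Cells in RPMI 1640 with 5% FBS and 2 mM L-glutamine, preincubated 24 h, with time-zero plates TCA-fixed. Drug exposure 48 h at 37 °C. Read by SRB staining at 515 nm. GI50 is the concentration where [(Ti−Tz)/(C−Tz)]×100 = 50, taken from log concentration versus % growth curves.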
Background: The SRB assay estimates cell density from bound dye.

Assay [2] relates to SN12C. Nature of the assay: Growth inhibition of human SN12C cells after 48 hrs by SRB assay. In short, it runs like this:
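NCI-60 panel cells grown in RPMI 1640 with 5% FBS and 2 mM L-glutamine, then seeded at 5000–40,000 cells/well by doubling time and preincubated for 24 h. Compound in DMSO was tested either at 10^-5 M alone or at 0.01–100 μM in five doses, for 48 h at 37 °C. Cells were fixed with cold TCA (10% final), stained with SRB, and read at 515 nm. GI50 was taken from % growth relative to time-zero and control wells.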

Assay [3] relates to NCI-H226. Description: Growth inhibition of human NCI-H226 cells after 48 hrs by SRB assay. To be noted: NCI-H226, 48 h. A digest of the protocol:
as §1

One may read the GI50 as the concentration at which growth is held to half of that of the control. A word on the TGI: it is the concentration at which net growth stops. A low value points to more potent growth arrest. Take `O=c1c2ccccc2nc(-c2ccco2)n1/N=C/c1ccccc1Cl`: the values for the 50% growth inhibitory concentration (GI50) in assay [1], in assay [2] and in assay [3] were 5.29 µM, 4.89 µM and 4.12 µM, respectively. In addition, the TGI in assay [1], in assay [2] and in assay [3] was above 100 µM each time.
